ChEMBL document CHEMBL5661979, “Pharmacological inhibition of BMK1 suppresses tumor growth through promyelocytic leukemia protein” (Cancer Cell, 2010)

How the values were obtained:
Type in all cases: subcellular
Ephrin type-A receptor 2 = Ephrin type-A receptor 2 (Homo sapiens, UniProt P29317); experiment: Inhibition of EphA2 in human HeLa cells lysate at 2 uM pre incubated for 15 mins followed by ATP acyl phosphate probe addition and measured after 10 mins by LC-MS/MS analysis relative to control; conditions: time 25.0 min
Sequence of Ephrin type-A receptor 2 (P29317 whole entry): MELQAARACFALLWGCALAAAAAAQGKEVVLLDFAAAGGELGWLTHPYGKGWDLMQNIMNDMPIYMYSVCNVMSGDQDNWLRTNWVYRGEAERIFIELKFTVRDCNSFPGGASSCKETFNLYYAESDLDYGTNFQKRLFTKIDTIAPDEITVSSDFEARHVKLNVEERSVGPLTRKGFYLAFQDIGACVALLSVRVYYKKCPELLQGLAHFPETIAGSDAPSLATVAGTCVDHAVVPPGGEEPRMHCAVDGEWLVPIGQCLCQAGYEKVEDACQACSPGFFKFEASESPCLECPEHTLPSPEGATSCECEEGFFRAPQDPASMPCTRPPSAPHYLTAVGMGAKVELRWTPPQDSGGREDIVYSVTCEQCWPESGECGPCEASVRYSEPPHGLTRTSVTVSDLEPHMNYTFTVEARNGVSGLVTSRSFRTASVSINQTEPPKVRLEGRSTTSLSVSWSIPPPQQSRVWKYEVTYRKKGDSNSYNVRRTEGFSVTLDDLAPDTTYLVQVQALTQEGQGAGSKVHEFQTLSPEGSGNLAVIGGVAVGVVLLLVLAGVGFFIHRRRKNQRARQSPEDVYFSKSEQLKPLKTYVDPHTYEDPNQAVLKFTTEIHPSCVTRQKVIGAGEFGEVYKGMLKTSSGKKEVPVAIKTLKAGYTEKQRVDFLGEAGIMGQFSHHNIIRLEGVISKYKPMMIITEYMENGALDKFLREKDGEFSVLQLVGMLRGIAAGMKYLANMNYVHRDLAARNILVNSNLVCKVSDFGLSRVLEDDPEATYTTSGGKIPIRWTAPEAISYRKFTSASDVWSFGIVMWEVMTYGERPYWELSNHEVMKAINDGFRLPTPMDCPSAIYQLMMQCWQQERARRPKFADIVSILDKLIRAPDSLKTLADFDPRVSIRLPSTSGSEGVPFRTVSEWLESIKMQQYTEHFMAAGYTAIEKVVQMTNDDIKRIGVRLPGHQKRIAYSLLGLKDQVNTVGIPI

[1] = target: T1, Serine/threonine-protein kinase 4 (Homo sapiens) (UniProt Q13043); experiment: Inhibition of MST1 in human HeLa cells lysate at 50 uM pre incubated for 15 mins followed by ADP acyl phosphate probe addition and measured after 10 mins by LC-MS/MS analysis relative to control; conditions: time 25.0 min
T1 sequence (whole entry): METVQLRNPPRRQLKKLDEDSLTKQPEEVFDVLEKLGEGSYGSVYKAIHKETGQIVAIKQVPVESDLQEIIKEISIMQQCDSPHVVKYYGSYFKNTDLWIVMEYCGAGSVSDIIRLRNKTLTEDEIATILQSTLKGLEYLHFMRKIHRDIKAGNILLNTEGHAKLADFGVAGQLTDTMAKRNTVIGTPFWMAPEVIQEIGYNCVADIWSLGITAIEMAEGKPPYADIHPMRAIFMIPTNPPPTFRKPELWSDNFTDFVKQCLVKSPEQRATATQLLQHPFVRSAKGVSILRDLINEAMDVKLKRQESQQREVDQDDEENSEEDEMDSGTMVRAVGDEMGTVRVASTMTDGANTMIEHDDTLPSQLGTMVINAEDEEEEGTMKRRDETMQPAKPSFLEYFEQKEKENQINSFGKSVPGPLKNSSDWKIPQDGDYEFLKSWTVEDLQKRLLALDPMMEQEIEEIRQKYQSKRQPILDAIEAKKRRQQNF

[2] = target: Glycogen synthase kinase-3 alpha (Homo sapiens, UniProt P49840); experiment: Inhibition of GSK3A in human HeLa cells lysate at 2 uM pre incubated for 15 mins followed by ATP acyl phosphate probe addition and measured after 10 mins by LC-MS/MS analysis relative to control; conditions: time 25.0 min
Sequence of Glycogen synthase kinase-3 alpha (P49840 2-483 limits assumed): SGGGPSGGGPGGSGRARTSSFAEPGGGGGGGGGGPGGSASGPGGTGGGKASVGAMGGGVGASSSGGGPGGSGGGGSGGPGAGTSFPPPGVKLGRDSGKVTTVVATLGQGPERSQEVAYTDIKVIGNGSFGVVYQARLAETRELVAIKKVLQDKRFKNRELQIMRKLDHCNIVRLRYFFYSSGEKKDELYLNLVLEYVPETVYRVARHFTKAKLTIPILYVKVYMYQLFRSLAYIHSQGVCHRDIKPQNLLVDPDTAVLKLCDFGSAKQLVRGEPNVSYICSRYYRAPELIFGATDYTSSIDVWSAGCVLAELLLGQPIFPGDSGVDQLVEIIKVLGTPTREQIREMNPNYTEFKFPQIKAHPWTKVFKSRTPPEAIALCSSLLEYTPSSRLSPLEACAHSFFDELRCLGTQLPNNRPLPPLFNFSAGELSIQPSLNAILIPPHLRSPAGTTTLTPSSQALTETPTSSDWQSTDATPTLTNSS

[3] = target: Glycogen synthase kinase-3 beta (Homo sapiens, UniProt P49841); experiment: Inhibition of GSK3B isoform 2 in human HeLa cells lysate pre incubated for 15 mins followed by ATP acyl phosphate probe addition and measured after 10 mins by LC-MS/MS analysis
Sequence of Glycogen synthase kinase-3 beta (P49841 whole entry, canonical isoform): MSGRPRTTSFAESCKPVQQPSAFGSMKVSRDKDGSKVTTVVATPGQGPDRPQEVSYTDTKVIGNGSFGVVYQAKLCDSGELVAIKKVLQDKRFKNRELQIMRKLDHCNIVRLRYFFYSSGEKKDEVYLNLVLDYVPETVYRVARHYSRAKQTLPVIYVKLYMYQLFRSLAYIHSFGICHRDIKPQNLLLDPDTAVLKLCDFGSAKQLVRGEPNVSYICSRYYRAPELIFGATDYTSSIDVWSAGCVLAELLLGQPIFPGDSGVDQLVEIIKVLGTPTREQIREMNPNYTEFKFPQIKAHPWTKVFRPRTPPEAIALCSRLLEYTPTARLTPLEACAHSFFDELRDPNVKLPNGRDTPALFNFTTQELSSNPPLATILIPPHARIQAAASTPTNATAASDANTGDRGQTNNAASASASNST

[4] = target: T2, Dual specificity mitogen-activated protein kinase kinase 4 (Homo sapiens) (UniProt P45985); experiment: Inhibition of MAP2K4 in human HeLa cells lysate at 2 uM pre incubated for 15 mins followed by ATP acyl phosphate probe addition and measured after 10 mins by LC-MS/MS analysis relative to control; conditions: time 25.0 min
T2 sequence (whole entry): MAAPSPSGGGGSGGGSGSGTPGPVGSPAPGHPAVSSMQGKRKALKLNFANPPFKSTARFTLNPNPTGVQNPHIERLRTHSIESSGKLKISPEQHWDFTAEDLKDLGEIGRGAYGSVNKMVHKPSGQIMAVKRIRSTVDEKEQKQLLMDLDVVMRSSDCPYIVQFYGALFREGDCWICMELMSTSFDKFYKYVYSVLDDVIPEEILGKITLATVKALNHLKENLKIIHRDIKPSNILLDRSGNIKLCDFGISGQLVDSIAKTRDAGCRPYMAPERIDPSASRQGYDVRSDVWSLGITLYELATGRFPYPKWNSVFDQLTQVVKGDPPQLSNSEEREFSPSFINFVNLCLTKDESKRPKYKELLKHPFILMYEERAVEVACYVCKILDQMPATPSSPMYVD

[5] = target: RAC-alpha serine/threonine-protein kinase (Homo sapiens, UniProt P31749); experiment: Inhibition of AKT1 in human HeLa cells lysate at 2 uM pre incubated for 15 mins followed by ATP acyl phosphate probe addition and measured after 10 mins by LC-MS/MS analysis relative to control; conditions: time 25.0 min
Sequence of RAC-alpha serine/threonine-protein kinase (P31749 whole entry, the tested form may be a part): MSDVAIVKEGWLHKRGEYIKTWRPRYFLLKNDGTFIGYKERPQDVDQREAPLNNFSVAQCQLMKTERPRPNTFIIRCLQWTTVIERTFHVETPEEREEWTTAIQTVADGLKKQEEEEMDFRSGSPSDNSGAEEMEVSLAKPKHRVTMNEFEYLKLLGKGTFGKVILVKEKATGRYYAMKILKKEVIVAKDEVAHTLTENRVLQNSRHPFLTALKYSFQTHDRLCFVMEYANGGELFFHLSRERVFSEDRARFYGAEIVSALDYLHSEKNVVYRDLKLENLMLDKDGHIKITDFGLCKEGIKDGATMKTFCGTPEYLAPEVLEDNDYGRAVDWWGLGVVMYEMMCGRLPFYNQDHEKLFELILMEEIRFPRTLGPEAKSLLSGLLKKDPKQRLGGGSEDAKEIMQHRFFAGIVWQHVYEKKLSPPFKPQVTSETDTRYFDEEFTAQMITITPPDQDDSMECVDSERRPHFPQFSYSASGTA
Procedure, shortened: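 HeLa cell lysates (5 mg/mL total protein) were preincubated with inhibitor at 0, 0.8, 2, 10 or 50 μM for 15 min. ATP or ADP acylphosphate probe was then added (5 μM final) for 10 min, and reactions were stopped with urea. Up to four fragment ions per kinase probe-peptide were quantified by targeted MS. % inhibition was taken relative to untreated lysate. Run in duplicate.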

[6] = target: T3, Mixed lineage kinase domain-like protein (Homo sapiens) (UniProt Q8NB16); experiment: Inhibition of MLKL in human HeLa cells lysate at 10 uM pre incubated for 15 mins followed by ADP acyl phosphate probe addition and measured after 10 mins by LC-MS/MS analysis relative to control; conditions: time 25.0 min
T3 sequence (whole entry): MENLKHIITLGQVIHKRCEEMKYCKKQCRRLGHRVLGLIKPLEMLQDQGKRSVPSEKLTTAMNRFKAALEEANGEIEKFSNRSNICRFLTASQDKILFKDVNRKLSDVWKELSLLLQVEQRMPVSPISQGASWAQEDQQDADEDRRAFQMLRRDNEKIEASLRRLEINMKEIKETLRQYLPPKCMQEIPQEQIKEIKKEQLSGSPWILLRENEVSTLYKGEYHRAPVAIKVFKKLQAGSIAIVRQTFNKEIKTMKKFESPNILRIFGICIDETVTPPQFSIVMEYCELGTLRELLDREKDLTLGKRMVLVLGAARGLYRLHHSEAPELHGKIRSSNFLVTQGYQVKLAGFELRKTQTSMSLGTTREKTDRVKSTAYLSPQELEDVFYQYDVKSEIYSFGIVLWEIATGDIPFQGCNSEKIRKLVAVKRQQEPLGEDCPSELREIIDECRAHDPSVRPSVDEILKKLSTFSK

[7] = target: T4, Serine/threonine-protein kinase 3 (Homo sapiens) (UniProt Q13188); experiment: Inhibition of MST2 in human HeLa cells lysate at 2 uM pre incubated for 15 mins followed by ADP acyl phosphate probe addition and measured after 10 mins by LC-MS/MS analysis relative to control; conditions: time 25.0 min
T4 sequence (whole entry): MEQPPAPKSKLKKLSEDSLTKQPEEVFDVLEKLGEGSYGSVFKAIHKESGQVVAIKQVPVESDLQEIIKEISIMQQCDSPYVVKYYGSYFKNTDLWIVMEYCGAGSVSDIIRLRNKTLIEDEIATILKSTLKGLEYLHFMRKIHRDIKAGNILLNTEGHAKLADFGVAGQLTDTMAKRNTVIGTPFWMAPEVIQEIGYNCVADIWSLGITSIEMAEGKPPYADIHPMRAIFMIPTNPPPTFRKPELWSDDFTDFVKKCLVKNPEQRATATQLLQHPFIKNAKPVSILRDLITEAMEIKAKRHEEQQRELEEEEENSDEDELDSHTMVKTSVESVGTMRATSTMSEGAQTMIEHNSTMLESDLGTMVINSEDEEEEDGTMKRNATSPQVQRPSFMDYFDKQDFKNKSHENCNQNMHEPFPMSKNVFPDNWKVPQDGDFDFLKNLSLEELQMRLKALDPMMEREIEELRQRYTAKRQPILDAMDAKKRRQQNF

[8] = target: Mitogen-activated protein kinase kinase kinase 5 (Homo sapiens) (UniProt Q99683); experiment: Inhibition of MAP3K5 in human HeLa cells lysate at 2 uM pre incubated for 15 mins followed by ATP acyl phosphate probe addition and measured after 10 mins by LC-MS/MS analysis relative to control; conditions: time 25.0 min
Sequence of Mitogen-activated protein kinase kinase kinase 5 (Homo sapiens) (Q99683 whole entry): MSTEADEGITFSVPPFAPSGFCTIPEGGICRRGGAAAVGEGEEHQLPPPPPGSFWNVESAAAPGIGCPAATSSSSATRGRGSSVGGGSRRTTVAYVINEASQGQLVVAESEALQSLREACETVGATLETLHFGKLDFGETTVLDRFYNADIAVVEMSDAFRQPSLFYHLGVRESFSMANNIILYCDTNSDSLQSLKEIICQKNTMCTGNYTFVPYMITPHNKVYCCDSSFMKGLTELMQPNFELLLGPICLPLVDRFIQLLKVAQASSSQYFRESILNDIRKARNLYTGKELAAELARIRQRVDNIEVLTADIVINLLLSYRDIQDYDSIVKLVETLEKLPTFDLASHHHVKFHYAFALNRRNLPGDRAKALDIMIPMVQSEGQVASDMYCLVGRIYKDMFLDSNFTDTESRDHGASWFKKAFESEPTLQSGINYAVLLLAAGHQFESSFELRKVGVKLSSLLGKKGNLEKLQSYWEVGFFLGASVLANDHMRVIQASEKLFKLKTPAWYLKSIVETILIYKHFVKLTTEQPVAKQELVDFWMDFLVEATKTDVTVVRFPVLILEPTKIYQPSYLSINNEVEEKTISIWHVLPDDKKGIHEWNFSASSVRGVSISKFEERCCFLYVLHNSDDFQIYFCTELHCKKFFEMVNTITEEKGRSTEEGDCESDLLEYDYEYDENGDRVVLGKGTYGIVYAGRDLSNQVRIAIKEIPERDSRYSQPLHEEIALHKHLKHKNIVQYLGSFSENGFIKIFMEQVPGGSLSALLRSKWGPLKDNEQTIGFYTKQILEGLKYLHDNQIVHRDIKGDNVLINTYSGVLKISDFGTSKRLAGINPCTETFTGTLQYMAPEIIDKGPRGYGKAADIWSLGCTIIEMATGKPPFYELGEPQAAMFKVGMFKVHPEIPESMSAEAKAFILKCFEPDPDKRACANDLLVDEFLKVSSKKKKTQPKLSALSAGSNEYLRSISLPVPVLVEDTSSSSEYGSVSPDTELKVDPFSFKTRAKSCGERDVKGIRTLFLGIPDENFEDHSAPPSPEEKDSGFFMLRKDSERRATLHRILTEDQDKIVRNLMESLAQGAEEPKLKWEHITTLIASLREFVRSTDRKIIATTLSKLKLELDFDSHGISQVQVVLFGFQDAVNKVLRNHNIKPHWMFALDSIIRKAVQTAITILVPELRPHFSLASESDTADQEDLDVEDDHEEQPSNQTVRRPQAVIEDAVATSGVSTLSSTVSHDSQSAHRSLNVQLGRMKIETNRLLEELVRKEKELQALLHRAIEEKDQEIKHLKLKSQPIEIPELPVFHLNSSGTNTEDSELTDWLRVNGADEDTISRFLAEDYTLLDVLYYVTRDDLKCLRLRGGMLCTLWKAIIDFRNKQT

[9] = target: Mitogen-activated protein kinase kinase kinase 2 (Homo sapiens) (UniProt Q9Y2U5); experiment: Inhibition of MAP3K2 in human HeLa cells lysate at 50 uM pre incubated for 15 mins followed by ADP acyl phosphate probe addition and measured after 10 mins by LC-MS/MS analysis relative to control; conditions: time 25.0 min
Sequence of Mitogen-activated protein kinase kinase kinase 2 (Homo sapiens) (Q9Y2U5 whole entry): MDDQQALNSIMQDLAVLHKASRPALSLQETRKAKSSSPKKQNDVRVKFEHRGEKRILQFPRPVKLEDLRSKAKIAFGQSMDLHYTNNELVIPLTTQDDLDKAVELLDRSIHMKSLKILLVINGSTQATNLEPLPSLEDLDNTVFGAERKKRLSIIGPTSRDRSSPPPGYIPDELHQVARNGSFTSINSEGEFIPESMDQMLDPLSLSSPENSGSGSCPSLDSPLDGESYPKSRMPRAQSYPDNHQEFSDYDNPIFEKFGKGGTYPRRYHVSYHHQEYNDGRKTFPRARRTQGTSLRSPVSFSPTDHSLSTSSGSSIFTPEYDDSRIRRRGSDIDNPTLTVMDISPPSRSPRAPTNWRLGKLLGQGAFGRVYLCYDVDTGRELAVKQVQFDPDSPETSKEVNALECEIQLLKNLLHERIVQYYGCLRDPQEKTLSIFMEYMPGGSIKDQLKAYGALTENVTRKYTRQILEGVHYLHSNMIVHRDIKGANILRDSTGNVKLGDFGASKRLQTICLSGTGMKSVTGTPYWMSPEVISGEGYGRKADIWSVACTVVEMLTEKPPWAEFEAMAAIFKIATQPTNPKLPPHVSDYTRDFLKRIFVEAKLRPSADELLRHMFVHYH

Structure (SMILES): CCOc1cc(N2CCC(O)CC2)ccc1Nc1ncc2c(n1)N(C)c1ccccc1C(=O)N2C
- inhibition (Ephrin type-A receptor 2): -7.6%
- inhibition [1]: 10.2%
- inhibition [2]: -5.5%
- IC50 [3]: > 50 µM
- inhibition [4]: 4.8%
- inhibition [5]: -6.9%
- inhibition [6]: 12%
- inhibition [7]: 26.2%
- inhibition [8]: -6.5%
- inhibition [9]: 3.7%
